Data from ChEMBL document CHEMBL5512642, “Novel triterpenoid pyrones, phthalimides and phthalates are selectively cytotoxic in CCRF-CEM cancer cells - Synthesis, potency, and mitochondrial mechanism of action” (Eur J Med Chem, 2024).
The source made the active and inactive calls. No cut-off for these calls is given here.

Tests used:
CCRF-CEM [1] = assay: Induction of apoptosis in human CCRF-CEM cells assessed as reduction in caspase-3 expression at 5 time of IC50 incubated for 24 hrs by Western blot analysis; type: functional, cell-based
Outline: (§1)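 Lysate 20 µg protein per lane on SDS-PAGE, transferred to nitrocellulose, blocked in 5% BSA/TBS-Tween. Probed overnight at 4 °C with anti-caspase-3, Bcl-2, Bcl-XL, β-actin, then HRP secondary 1 h. ECL chemiluminescence detection.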

[2] = Cytotoxicity against human MRC5 cells assessed as reduction in cell viability incubated for 72 hrs by MTS assay; type: toxicity, cell-based
CCRF-CEM [3] = assay: Induction of apoptosis in human CCRF-CEM cells assessed as viable cells at 1 time IC50 incubated for 24 hrs by Annexin V and propidium iodide staining based flow cytometry analysis (reference value: 98%); type: functional
[4] = Apparent permeability of the compound across apical to basolateral side in MDCK-MDR1 cells assessed as compound recovery at 10 uM incubated for 1 hr by RF-MS analysis; type: ADME, cell-based, Canis lupus familiaris; conditions: dog, read-out: Activity
Outline: (§2)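 Caco-2 and MDCK-MDR1 monolayers; transport measured in both directions, apical→basolateral and basolateral→apical. Efflux ratio taken from the two directions; ER > 2 counted as active efflux. Compound recovery reported. Cell-based permeability runs done in duplicate.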

CCRF-CEM [5] = assay: Antimitotic activity against human CCRF-CEM cells assessed as decrease in cell division at 5 times of IC50; type: functional, cell-based
Outline: (§3)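 Mitotic fraction scored with the pH3 Ser10 marker and DNA synthesis with BrdU incorporation. For transcription, cells received a short BrU pulse after the 24 h pre-incubation. Read by flow cytometry against untreated cells.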

A549 = assay: Cytotoxicity against human A549 cells assessed as reduction in cell viability incubated for 72 hrs by MTS assay; type: functional, cell-based; conditions: A549, 72 h
CCRF-CEM [6] = assay: Induction of mitochondrial membrane potential loss in human CCRF-CEM cells assessed as cells with depolarized mitochondria (P2 gate) by measuring green fluorescence intensity at 5 time IC50 incubated for 24 hrs by JC-1 staining based flow cytometry (reference value: 2.1%)
[7] = Apparent permeability of the compound in MDCK-MDR1 cells at 10 uM incubated for 1 hr by RF-MS analysis; type: ADME, cell-based, Canis lupus familiaris; conditions: dog; outline: as §2
[8] = Metabolic stability in human liver microsomes assessed as compound remaining at measured at 60 mins in presence of NADPH by RF-MS analysis; type: ADME, Microsome; conditions: read-out: Stability
Outline: (§4)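 Human liver microsomes with NADPH cofactor to assess phase I oxidation. Compound remaining sampled at 15, 30 and 60 min; intrinsic clearance derived and categorized. Run in triplicate.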

CCRF-CEM [9] = assay: Induction of apoptosis in human CCRF-CEM cells assessed as reduction in Bcl-2 expression at 5 time of IC50 incubated for 24 hrs by Western blot analysis; type: functional, cell-based; outline: as §1
U2OS = assay: Cytotoxicity against human U2OS cells assessed as reduction in cell viability incubated for 72 hrs by MTS assay; type: functional, cell-based
[10] = Apparent permeability of the compound in human Caco-2 cells; type: ADME, cell-based; outline: as §2
CCRF-CEM [11] = assay: Induction of apoptosis in human CCRF-CEM cells assessed as early apoptotic cells at 1 time IC50 incubated for 24 hrs by Annexin V and propidium iodide staining based flow cytometry analysis (reference value: 1.4%); type: functional
[12] = Cytotoxicity against human BJ cells assessed as reduction in cell viability incubated for 72 hrs by MTS assay; type: toxicity, cell-based
CCRF-CEM [13] = assay: Induction of apoptosis in human CCRF-CEM cells assessed as necrotic cells at 1 time IC50 incubated for 24 hrs by Annexin V and propidium iodide staining based flow cytometry analysis (reference value: 0.1%); type: functional
[14] = Apparent permeability of the compound across apical to basolateral side in human Caco-2 cells assessed as compound recovery; type: ADME, cell-based; conditions: read-out: Activity; outline: as §2
[15] = Stability in human plasma assessed as compound remaining measured 60 mins by RF-MS analysis; type: ADME, cell-free; conditions: read-out: Stability
Outline: (§5)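 Compounds incubated in human plasma in vitro for up to 2 h. Percent remaining sampled at 15, 30, 60 and 120 min. Run in triplicate.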

K562 = assay: Cytotoxicity against human K562 cells assessed as reduction in cell viability incubated for 72 hrs by MTS assay; type: functional, cell-based; conditions: K562, 72 h
CCRF-CEM [16] = assay: Antiproliferative activity against human CCRF-CEM cells assessed as reduction BruD positive cell at 5 time of IC50 by BrdU incorporation assay; type: functional, cell-based; outline: as §3
CCRF-CEM [17] = assay: Antiproliferative activity against human CCRF-CEM cells assessed as inhibition of RNA synthesis at 5 time of IC50 by BrdU incorporation assay; type: functional, cell-based; conditions: in the assay text read “BrU incorporation assay” for “BrdU incorporation assay”; outline: as §3
CCRF-CEM [18] = assay: Induction of apoptosis in human CCRF-CEM cells assessed as reduction in Bcl-XL expression at 5 time of IC50 incubated for 24 hrs by Western blot analysis; type: functional, cell-based; outline: as §1
[19] = Stability in human plasma assessed as compound remaining measured 30 mins by RF-MS analysis; type: ADME, cell-free; conditions: read-out: Stability; outline: as §5
CCRF-CEM [20] = assay: Antiproliferative activity against human CCRF-CEM cells assessed as reduction BruD positive cell at 1 time of IC50 by BrdU incorporation assay; type: functional, cell-based; outline: as §3
CCRF-CEM [21] = assay: Induction of apoptosis in human CCRF-CEM cells assessed as necrotic cells at 5 time IC50 incubated for 24 hrs by Annexin V and propidium iodide staining based flow cytometry analysis (reference value: 0.; type: functional
[22] = Metabolic stability in human liver microsomes assessed as compound remaining at measured at 15 mins in presence of NADPH by RF-MS analysis; type: ADME, Microsome; conditions: read-out: Stability; outline: as §4
HCT 116 TP53(-/-) = assay: Cytotoxicity against human HCT116-p53-null cells assessed as reduction in cell viability incubated for 72 hrs by MTS assay; type: functional, cell-based
CCRF-CEM [23] = assay: Induction of apoptosis in human CCRF-CEM cells assessed as late apoptotic cells at 1 time IC50 incubated for 24 hrs by Annexin V and propidium iodide staining based flow cytometry analysis (reference value: 0.5%); type: functional
CEM-DNR = assay: Cytotoxicity against human CEM-DNR cells assessed as reduction in cell viability incubated for 72 hrs by MTS assay; type: functional, cell-based
[24] = Plasma protein binding in human assessed as fraction bound at 10 uM by rapid equilibrium dialysis based RF-MS analysis; type: ADME, cell-free; conditions: read-out: PPB (converted)
Outline: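 Human plasma protein binding measured by equilibrium dialysis and reported as percent fraction bound. Run in triplicate.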

CCRF-CEM [25] = assay: Induction of apoptosis in human CCRF-CEM cells assessed as late apoptotic cells at 5 time IC50 incubated for 24 hrs by Annexin V and propidium iodide staining based flow cytometry analysis (reference value: 0.5%); type: functional
CCRF-CEM [26] = assay: Induction of apoptosis in human CCRF-CEM cells assessed as viable cells at 5 time IC50 incubated for 24 hrs by Annexin V and propidium iodide staining based flow cytometry analysis (reference value: 98%); type: functional
[27] = Stability in human plasma assessed as compound remaining measured 120 mins by RF-MS analysis; type: ADME, cell-free; conditions: read-out: Stability; outline: as §5
[28] = Stability in human plasma assessed as compound remaining measured 15 mins by RF-MS analysis; type: ADME, cell-free; conditions: read-out: Stability; outline: as §5
HCT-116 = assay: Cytotoxicity against human HCT-116 cells assessed as reduction in cell viability incubated for 72 hrs by MTS assay; type: functional, cell-based; conditions: HCT-116, 72 h
CCRF-CEM [29] = assay: Cytotoxicity against human CCRF-CEM cells assessed as reduction in cell viability incubated for 72 hrs by MTS assay; type: functional, cell-based
CCRF-CEM [30] = assay: Induction of mitochondrial membrane potential loss in human CCRF-CEM cells assessed as cells with depolarized mitochondria (P2 gate) by measuring green fluorescence intensity at 1 time IC50 incubated for 24 hrs by JC-1 staining based flow cytometry (reference value: 2.1%)
CCRF-CEM [31] = assay: Antiproliferative activity against human CCRF-CEM cells assessed as reduction cell population at 1 time of IC50 by BrdU incorporation assay; type: functional, cell-based; outline: as §3
CCRF-CEM [32] = assay: Induction of apoptosis in human CCRF-CEM cells assessed as early apoptotic cells at 5 time IC50 incubated for 24 hrs by Annexin V and propidium iodide staining based flow cytometry analysis (reference value: 1.4%); type: functional
[33] = Cytotoxicity against human K562-Tax cells assessed as reduction in cell viability incubated for 72 hrs by MTS assay; type: functional, cell-based

CC(C)[C@@H]1CC[C@]2(C(=O)O)CC[C@]3(C)[C@H](CC[C@@H]4[C@@]5(C)Cc6c(C(F)(F)F)cc(=O)oc6C(C)(C)[C@@H]5CC[C@]43C)[C@@H]12
Activity (CCRF-CEM [1]): Active
IC50 at 72 h [2]: 27 µM
Activity (CCRF-CEM [3]): 92.4%
recovery at 1 h, 10 µM [4]: 64.8%
Activity (CCRF-CEM [5]): Active
IC50 (A549): 11 µM
Activity (CCRF-CEM [6]): 28.6%
Papp at 1 h, 10 µM [7]: 0.27 ×10⁻⁶ cm/s
remaining at 1 h [8]: 82%
Activity (CCRF-CEM [9]): Active
IC50 (U2OS): 19 µM
Papp [10]: 0.15 ×10⁻⁶ cm/s
Activity (CCRF-CEM [11]): 4.8%
IC50 at 72 h [12]: > 50 µM
Activity (CCRF-CEM [13]): 0%
recovery [14]: 105%
remaining at 1 h [15]: 97.5%
IC50 (K562): 23 µM
Activity (CCRF-CEM [16]): Active
Activity (CCRF-CEM [17]): Active
Activity (CCRF-CEM [18]): Active
remaining at 0.5 h [19]: 97.7%
Activity (CCRF-CEM [20]): inactive
Activity (CCRF-CEM [21]): 0%
remaining at 0.25 h [22]: 106%
IC50 (HCT 116 TP53(-/-)): 18 µM
Activity (CCRF-CEM [23]): 2.8%
IC50 (CEM-DNR): 4.9 µM
fraction unbound at 10 µM [24]: 0.056
Activity (CCRF-CEM [25]): 15.8%
Activity (CCRF-CEM [26]): 69.9%
remaining at 2 h [27]: 94.2%
remaining at 0.25 h [28]: 98.4%
IC50 (HCT-116): 10 µM
IC50 (CCRF-CEM [29]): 3.5 µM
Activity (CCRF-CEM [30]): 4%
Activity (CCRF-CEM [31]): inactive
Activity (CCRF-CEM [32]): 14.3%
IC50 [33]: 17 µM
